Measurements from ChEMBL document CHEMBL3860038, “Discovery of (R,E)-N-(7-Chloro-1-(1-[4-(dimethylamino)but-2-enoyl]azepan-3-yl)-1H-benzo[d]imidazol-2-yl)-2-methylisonicotinamide (EGF816), a Novel, Potent, and WT Sparing Covalent Inhibitor of Oncogenic (L858R, ex19del) and Resistant (T790M) EGFR Mutants for the Treatment of EGFR Mutant …” (J Med Chem, 2016).
Values after ≈ are worked out from the molar mass of the structure shown.

biological target: Cytochrome P450 2C9 (Homo sapiens, UniProt P11712); test: Inhibition of CYP2C9 (unknown origin); format: ADME; details: not given
Sequence (P11712 whole entry): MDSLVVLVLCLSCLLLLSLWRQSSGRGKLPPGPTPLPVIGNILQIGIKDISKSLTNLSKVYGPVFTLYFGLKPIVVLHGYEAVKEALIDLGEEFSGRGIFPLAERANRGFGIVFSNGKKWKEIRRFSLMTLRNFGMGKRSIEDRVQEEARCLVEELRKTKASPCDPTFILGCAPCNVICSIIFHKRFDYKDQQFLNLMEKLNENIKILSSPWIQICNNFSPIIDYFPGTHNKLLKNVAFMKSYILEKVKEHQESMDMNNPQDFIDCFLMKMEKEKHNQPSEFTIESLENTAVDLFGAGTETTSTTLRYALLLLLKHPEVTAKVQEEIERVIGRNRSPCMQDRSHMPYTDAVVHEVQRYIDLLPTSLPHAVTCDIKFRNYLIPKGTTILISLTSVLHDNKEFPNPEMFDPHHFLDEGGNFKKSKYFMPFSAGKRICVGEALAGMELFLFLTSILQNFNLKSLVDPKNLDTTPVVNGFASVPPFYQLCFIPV

Row | Compound | IC50 [nM]
1 | Cc1cccc2nc(NC(=O)c3cccc(C(F)(F)F)c3)n([C@@H]3CCCCN(C(=O)/C=C/CN(C)C)C3)c12 | 17600

tested on: not listed separately; test: Intrinsic clearance in human liver microsomes; format: ADME; details: read-out: CLH

Row | Compound | microsomal CLint [µL/min/mg]
2 | Cc1cccc2nc(NC(=O)c3cccc(C(F)(F)F)c3)n([C@@H]3CCCCN(C(=O)/C=C/CN(C)C)C3)c12 | 49

biological target: T1, Epidermal growth factor receptor (Homo sapiens, UniProt P00533, L858R/T790M); test: Inhibition of EGFR L858R/T790M mutant phosphorylation in human patient derived H1975 cells incubated for 3 hrs by ELISA method; format: cell-based; details: not given
T1 sequence (P00533 25-1210 T790M/L858R limits assumed): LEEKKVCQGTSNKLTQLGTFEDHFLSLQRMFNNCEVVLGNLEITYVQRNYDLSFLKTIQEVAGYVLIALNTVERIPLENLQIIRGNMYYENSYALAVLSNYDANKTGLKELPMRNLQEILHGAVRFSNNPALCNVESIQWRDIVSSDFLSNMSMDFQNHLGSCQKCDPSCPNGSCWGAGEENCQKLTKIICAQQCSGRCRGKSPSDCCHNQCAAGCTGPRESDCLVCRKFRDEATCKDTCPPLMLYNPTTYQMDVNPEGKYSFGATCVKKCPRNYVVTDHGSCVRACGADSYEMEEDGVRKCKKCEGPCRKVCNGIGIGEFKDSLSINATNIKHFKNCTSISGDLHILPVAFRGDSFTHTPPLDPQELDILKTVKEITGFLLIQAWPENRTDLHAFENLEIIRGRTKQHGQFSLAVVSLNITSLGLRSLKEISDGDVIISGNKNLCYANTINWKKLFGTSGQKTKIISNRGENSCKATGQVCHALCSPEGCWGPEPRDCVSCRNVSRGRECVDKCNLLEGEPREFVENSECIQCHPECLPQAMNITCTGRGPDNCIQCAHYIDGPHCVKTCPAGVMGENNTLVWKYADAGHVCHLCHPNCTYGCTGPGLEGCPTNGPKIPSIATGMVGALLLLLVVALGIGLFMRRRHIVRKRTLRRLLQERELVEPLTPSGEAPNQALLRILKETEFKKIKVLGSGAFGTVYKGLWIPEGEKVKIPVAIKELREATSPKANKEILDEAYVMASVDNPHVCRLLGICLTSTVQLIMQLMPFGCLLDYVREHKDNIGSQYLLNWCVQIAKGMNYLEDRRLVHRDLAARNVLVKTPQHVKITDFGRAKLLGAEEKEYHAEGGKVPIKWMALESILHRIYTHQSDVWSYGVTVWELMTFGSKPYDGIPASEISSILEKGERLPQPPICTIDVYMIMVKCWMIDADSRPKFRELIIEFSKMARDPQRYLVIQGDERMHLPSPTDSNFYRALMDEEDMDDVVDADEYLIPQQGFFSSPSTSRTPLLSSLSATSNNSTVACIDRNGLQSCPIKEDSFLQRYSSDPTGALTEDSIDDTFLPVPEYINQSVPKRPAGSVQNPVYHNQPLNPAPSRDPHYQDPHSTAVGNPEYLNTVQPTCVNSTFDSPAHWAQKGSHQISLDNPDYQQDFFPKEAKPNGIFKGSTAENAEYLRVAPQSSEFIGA

Row | Compound | IC50 [nM]
3 | C=CC(=O)NCCCn1c(NC(=O)c2cccc(C(F)(F)F)c2)nc2cc(C)ccc21 | 525
4 | C=CC(=O)N(C)c1cccc(-n2c(NC(=O)c3cccc(C(F)(F)F)c3)nc3cc(C)ccc32)c1 | 181
5 | Cc1cccc2nc(NC(=O)c3cccc(C(F)(F)F)c3)n([C@@H]3CCCCN(C(=O)/C=C/CN(C)C)C3)c12 | 2.18
6 | C=CC(=O)N1CCCCC(n2c(NC(=O)c3cccc(C(F)(F)F)c3)nc3cc(C)ccc32)C1 (centres undefined) | 6.1
7 | C=CC(=O)N1CCCC(n2c(NC(=O)c3cccc(C(F)(F)F)c3)nc3cc(C)ccc32)C1 (centres undefined) | 24.7
8 | C=CC(=O)Nc1cccc(-n2c(NC(=O)c3cccc(C(F)(F)F)c3)nc3cc(C)ccc32)c1 | 135

biological target: T2, Epidermal growth factor receptor (Homo sapiens, UniProt P00533); test: Inhibition of N-terminal 6x-HIS-tagged wild type human recombinant EGFR (696 to 1022 residues) expressed in Sf9 cells pre-incubated for 90 mins followed by 10 uM ATP addition by HTRF assay; details: not given
T2 sequence (P00533 whole entry, the tested form may be a part): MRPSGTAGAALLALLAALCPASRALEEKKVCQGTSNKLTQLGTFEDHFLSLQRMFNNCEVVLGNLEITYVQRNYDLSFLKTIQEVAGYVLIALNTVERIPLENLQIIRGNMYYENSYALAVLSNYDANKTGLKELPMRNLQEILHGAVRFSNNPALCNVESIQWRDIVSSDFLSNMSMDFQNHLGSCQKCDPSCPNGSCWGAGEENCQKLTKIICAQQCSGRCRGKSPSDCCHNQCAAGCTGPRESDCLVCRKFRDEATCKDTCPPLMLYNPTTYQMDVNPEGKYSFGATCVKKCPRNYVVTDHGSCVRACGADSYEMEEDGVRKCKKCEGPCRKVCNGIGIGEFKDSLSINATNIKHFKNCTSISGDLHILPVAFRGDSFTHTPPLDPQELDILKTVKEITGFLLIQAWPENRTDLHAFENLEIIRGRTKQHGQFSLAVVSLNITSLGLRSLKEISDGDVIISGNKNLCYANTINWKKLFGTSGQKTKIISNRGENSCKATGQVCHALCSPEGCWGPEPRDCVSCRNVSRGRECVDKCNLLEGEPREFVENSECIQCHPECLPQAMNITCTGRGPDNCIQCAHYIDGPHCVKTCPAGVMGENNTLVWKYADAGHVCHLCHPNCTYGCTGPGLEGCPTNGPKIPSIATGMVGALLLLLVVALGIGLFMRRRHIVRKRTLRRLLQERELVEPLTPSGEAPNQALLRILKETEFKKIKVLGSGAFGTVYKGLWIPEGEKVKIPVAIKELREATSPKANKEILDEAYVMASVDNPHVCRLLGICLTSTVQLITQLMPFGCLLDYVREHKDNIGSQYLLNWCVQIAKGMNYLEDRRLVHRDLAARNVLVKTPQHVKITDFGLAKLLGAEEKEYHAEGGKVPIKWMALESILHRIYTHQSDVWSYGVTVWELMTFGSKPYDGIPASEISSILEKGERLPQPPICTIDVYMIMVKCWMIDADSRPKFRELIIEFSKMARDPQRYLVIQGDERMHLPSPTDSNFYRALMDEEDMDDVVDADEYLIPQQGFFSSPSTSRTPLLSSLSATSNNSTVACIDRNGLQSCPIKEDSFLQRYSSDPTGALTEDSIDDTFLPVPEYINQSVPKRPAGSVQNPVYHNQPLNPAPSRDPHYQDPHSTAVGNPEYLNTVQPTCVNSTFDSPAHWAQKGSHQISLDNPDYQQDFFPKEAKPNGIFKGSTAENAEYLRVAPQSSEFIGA

Row | Compound | IC50 [nM]
9 | CCOCc1ccc2c(c1)nc(NC(=O)c1cccc(C(F)(F)F)c1)n2[C@H]1CC[C@H](O)CC1 | > 42000
10 | Cc1ccc2c(c1)nc(NC(=O)c1cccc(C(F)(F)F)c1)n2[C@H]1CC[C@H](O)CC1 | > 11800
11 | Cc1cccc2c1nc(NC(=O)c1cccc(C(F)(F)F)c1)n2[C@H]1CC[C@H](O)CC1 | > 50000
12 | O=C(Nc1nc2ccccc2n1[C@H]1CC[C@H](O)CC1)c1cccc(C(F)(F)F)c1 | > 50000
13 | Cc1cccc2nc(NC(=O)c3cccc(C(F)(F)F)c3)n([C@H]3CC[C@H](O)CC3)c12 | 5270

biological target: T1, Epidermal growth factor receptor; test: Inhibition of N-terminal 6x-HIS-tagged human recombinant EGFR (696 to 1022 residues) L858R/T790M mutant expressed in Sf9 cells pre-incubated for 0 mins followed by 1 mM ATP addition by HTRF assay; details: not given
Procedure, shortened: (§1)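 HTRF kinase assay on the EGFR L858R-T790M kinase domain at 1 mM ATP. Compound with either no preincubation or a 90 min enzyme/compound preincubation.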

Row | Compound | IC50 [nM]
14 | C=CC(=O)N[C@H]1CC[C@@H](n2c(NC(=O)c3cccc(C(F)(F)F)c3)nc3cc(C)ccc32)CC1 | > 50000
15 | C=CC(=O)N1CCC(n2c(NC(=O)c3cccc(C(F)(F)F)c3)nc3cc(C)ccc32)C1 (centres undefined) | > 50000
16 | C=CC(=O)NCCCn1c(NC(=O)c2cccc(C(F)(F)F)c2)nc2cc(C)ccc21 | > 50000
17 | C=CC(=O)N(C)c1cccc(-n2c(NC(=O)c3cccc(C(F)(F)F)c3)nc3cc(C)ccc32)c1 | 22300
18 | C=CC(=O)N1CCCCC(n2c(NC(=O)c3cccc(C(F)(F)F)c3)nc3cc(C)ccc32)C1 (centres undefined) | 830
19 | C=CC(=O)N1CCCC(n2c(NC(=O)c3cccc(C(F)(F)F)c3)nc3cc(C)ccc32)C1 (centres undefined) | > 50000
20 | C=CC(=O)Nc1cccc(-n2c(NC(=O)c3cccc(C(F)(F)F)c3)nc3cc(C)ccc32)c1 | > 50000

biological target: T1, Epidermal growth factor receptor; test: Inhibition of N-terminal 6x-HIS-tagged human recombinant EGFR (696 to 1022 residues) L858R/T790M mutant expressed in Sf9 cells pre-incubated for 90 mins followed by 10 uM ATP addition by HTRF assay; details: not given

Row | Compound | IC50 [nM]
21 | CCOCc1ccc2c(c1)nc(NC(=O)c1cccc(C(F)(F)F)c1)n2[C@H]1CC[C@H](O)CC1 | 470
22 | Cc1ccc2c(c1)nc(NC(=O)c1cccc(C(F)(F)F)c1)n2[C@H]1CC[C@H](O)CC1 | 140
23 | Cc1cccc2c1nc(NC(=O)c1cccc(C(F)(F)F)c1)n2[C@H]1CC[C@H](O)CC1 | 1370
24 | O=C(Nc1nc2ccccc2n1[C@H]1CC[C@H](O)CC1)c1cccc(C(F)(F)F)c1 | 260
25 | Cc1cccc2nc(NC(=O)c3cccc(C(F)(F)F)c3)n([C@H]3CC[C@H](O)CC3)c12 | 90

tested on: not listed separately; test: Inhibition of EGFR E746 to A750 deletion mutant phosphorylation in human patient derived HCC827 cells incubated for 3 hrs by ELISA method; format: cell-based; details: HCC827, 3 h
Procedure, shortened: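 HCC827 cells plated at 7500/well in 5% FBS/RPMI and left overnight at 37 °C. Then 3 h with a 12-point compound dilution series, no EGF stimulation. Lysed in Triton/protease/phosphatase-inhibitor buffer. Phospho-EGFR (Y1173) read by sandwich ELISA: anti-EGFR capture, anti-phospho-EGFR, anti-rabbit-HRP, chemiluminescence. IC50 from at least duplicates.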

Row | Compound | IC50 [nM]
26 | C=CC(=O)NCCCn1c(NC(=O)c2cccc(C(F)(F)F)c2)nc2cc(C)ccc21 | 1650
27 | C=CC(=O)N(C)c1cccc(-n2c(NC(=O)c3cccc(C(F)(F)F)c3)nc3cc(C)ccc32)c1 | 268
28 | Cc1cccc2nc(NC(=O)c3cccc(C(F)(F)F)c3)n([C@@H]3CCCCN(C(=O)/C=C/CN(C)C)C3)c12 | 12.4
29 | C=CC(=O)N1CCCCC(n2c(NC(=O)c3cccc(C(F)(F)F)c3)nc3cc(C)ccc32)C1 (centres undefined) | 15.9
30 | C=CC(=O)N1CCCC(n2c(NC(=O)c3cccc(C(F)(F)F)c3)nc3cc(C)ccc32)C1 (centres undefined) | 153
31 | C=CC(=O)Nc1cccc(-n2c(NC(=O)c3cccc(C(F)(F)F)c3)nc3cc(C)ccc32)c1 | 272

biological target: T3, Epidermal growth factor receptor (Homo sapiens, UniProt P00533, L858R); test: Inhibition of EGFR L858R mutant phosphorylation in human patient derived H3255 cells incubated for 3 hrs by ELISA method; format: cell-based; details: not given
T3 sequence (P00533 25-1210 L858R limits assumed): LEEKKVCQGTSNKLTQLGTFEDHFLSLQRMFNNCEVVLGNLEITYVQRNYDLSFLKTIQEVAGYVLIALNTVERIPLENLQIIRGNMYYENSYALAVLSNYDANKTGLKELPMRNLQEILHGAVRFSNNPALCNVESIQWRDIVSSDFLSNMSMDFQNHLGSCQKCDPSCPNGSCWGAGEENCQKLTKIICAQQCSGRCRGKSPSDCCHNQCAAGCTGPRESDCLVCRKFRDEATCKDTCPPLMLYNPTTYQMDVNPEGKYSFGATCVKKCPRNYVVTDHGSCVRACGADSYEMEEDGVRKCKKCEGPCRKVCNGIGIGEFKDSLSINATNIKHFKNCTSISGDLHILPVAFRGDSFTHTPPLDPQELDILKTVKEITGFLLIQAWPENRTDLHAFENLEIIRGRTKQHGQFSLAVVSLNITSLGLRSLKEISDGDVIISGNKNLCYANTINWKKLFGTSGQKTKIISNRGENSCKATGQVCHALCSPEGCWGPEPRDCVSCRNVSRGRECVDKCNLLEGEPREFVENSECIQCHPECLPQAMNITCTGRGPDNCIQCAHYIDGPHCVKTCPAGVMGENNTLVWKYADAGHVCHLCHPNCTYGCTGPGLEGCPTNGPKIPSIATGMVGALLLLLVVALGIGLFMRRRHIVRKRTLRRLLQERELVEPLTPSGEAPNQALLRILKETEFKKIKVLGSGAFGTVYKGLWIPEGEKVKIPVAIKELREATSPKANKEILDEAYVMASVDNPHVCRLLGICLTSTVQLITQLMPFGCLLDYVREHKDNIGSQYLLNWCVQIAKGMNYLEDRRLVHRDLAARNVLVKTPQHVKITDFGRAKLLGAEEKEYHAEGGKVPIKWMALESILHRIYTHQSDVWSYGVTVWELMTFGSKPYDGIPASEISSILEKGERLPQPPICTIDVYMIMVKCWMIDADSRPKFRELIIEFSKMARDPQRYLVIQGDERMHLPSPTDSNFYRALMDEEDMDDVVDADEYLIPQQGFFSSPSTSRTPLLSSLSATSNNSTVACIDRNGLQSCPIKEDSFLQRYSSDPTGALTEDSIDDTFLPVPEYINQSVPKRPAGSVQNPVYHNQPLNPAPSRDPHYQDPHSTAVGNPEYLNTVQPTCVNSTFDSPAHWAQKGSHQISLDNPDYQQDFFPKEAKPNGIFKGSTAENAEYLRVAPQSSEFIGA

Row | Compound | IC50 [nM]
32 | Cc1cccc2nc(NC(=O)c3cccc(C(F)(F)F)c3)n([C@@H]3CCCCN(C(=O)/C=C/CN(C)C)C3)c12 | 45.9
33 | C=CC(=O)N1CCCCC(n2c(NC(=O)c3cccc(C(F)(F)F)c3)nc3cc(C)ccc32)C1 (centres undefined) | 74.9
34 | C=CC(=O)N1CCCC(n2c(NC(=O)c3cccc(C(F)(F)F)c3)nc3cc(C)ccc32)C1 (centres undefined) | 421
35 | C=CC(=O)Nc1cccc(-n2c(NC(=O)c3cccc(C(F)(F)F)c3)nc3cc(C)ccc32)c1 | 1040

tested on: not listed separately; test: Glutathione reactivity assessed as GSH adduct formation incubated for 1 hr using 10 mM glutathione; details: not given
Procedure, shortened: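 Compound incubated 1 h with 10 mM glutathione; GSH adduct formation measured.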

Row | Compound | Drug metabolism [%]
36 | Cc1cccc2nc(NC(=O)c3cccc(C(F)(F)F)c3)n([C@@H]3CCCCN(C(=O)/C=C/CN(C)C)C3)c12 | < 5

biological target: T1, Epidermal growth factor receptor; test: Inhibition of N-terminal 6x-HIS-tagged human recombinant EGFR (696 to 1022 residues) L858R/T790M mutant expressed in Sf9 cells pre-incubated for 90 mins followed by 1 mM ATP addition by HTRF assay; details: not given; procedure, shortened: as §1

Row | Compound | IC50 [nM]
37 | C=CC(=O)N[C@H]1CC[C@@H](n2c(NC(=O)c3cccc(C(F)(F)F)c3)nc3cc(C)ccc32)CC1 | > 50000
38 | C=CC(=O)N1CCC(n2c(NC(=O)c3cccc(C(F)(F)F)c3)nc3cc(C)ccc32)C1 (centres undefined) | > 50000
39 | C=CC(=O)NCCCn1c(NC(=O)c2cccc(C(F)(F)F)c2)nc2cc(C)ccc21 | 50
40 | C=CC(=O)N(C)c1cccc(-n2c(NC(=O)c3cccc(C(F)(F)F)c3)nc3cc(C)ccc32)c1 | 10
41 | C=CC(=O)N1CCCCC(n2c(NC(=O)c3cccc(C(F)(F)F)c3)nc3cc(C)ccc32)C1 (centres undefined) | < 2
42 | C=CC(=O)N1CCCC(n2c(NC(=O)c3cccc(C(F)(F)F)c3)nc3cc(C)ccc32)C1 (centres undefined) | 20
43 | C=CC(=O)Nc1cccc(-n2c(NC(=O)c3cccc(C(F)(F)F)c3)nc3cc(C)ccc32)c1 | 4

biological target: T2, Epidermal growth factor receptor; test: Inhibition of wild type EGFR phosphorylation in human HaCaT cells incubated for 3 hrs by ELISA method; format: cell-based; details: not given

Row | Compound | IC50 [nM]
44 | C=CC(=O)N(C)c1cccc(-n2c(NC(=O)c3cccc(C(F)(F)F)c3)nc3cc(C)ccc32)c1 | > 10000
45 | Cc1cccc2nc(NC(=O)c3cccc(C(F)(F)F)c3)n([C@@H]3CCCCN(C(=O)/C=C/CN(C)C)C3)c12 | 351
46 | C=CC(=O)N1CCCCC(n2c(NC(=O)c3cccc(C(F)(F)F)c3)nc3cc(C)ccc32)C1 (centres undefined) | 4330
47 | C=CC(=O)N1CCCC(n2c(NC(=O)c3cccc(C(F)(F)F)c3)nc3cc(C)ccc32)C1 (centres undefined) | > 10000

biological target: T3, Epidermal growth factor receptor; test: Inhibition of N-terminal 6x-HIS-tagged human recombinant EGFR (696 to 1022 residues) L858R mutant expressed in Sf9 cells pre-incubated for 90 mins followed by 10 uM ATP addition by HTRF assay; details: not given

Row | Compound | IC50 [nM]
48 | CCOCc1ccc2c(c1)nc(NC(=O)c1cccc(C(F)(F)F)c1)n2[C@H]1CC[C@H](O)CC1 | 2080
49 | Cc1ccc2c(c1)nc(NC(=O)c1cccc(C(F)(F)F)c1)n2[C@H]1CC[C@H](O)CC1 | > 8480
50 | Cc1cccc2c1nc(NC(=O)c1cccc(C(F)(F)F)c1)n2[C@H]1CC[C@H](O)CC1 | 11800
51 | O=C(Nc1nc2ccccc2n1[C@H]1CC[C@H](O)CC1)c1cccc(C(F)(F)F)c1 | 2000
52 | Cc1cccc2nc(NC(=O)c3cccc(C(F)(F)F)c3)n([C@H]3CC[C@H](O)CC3)c12 | 680

tested on: not listed separately; test: Intrinsic clearance in mouse liver microsomes; format: ADME; details: read-out: CLH

Row | Compound | microsomal CLint [µL/min/mg]
53 | Cc1cccc2nc(NC(=O)c3cccc(C(F)(F)F)c3)n([C@@H]3CCCCN(C(=O)/C=C/CN(C)C)C3)c12 | 233

biological target: Cytochrome P450 3A4 (Homo sapiens, UniProt P08684); test: Inhibition of CYP3A4 (unknown origin); format: ADME; details: not given
Sequence (P08684 whole entry): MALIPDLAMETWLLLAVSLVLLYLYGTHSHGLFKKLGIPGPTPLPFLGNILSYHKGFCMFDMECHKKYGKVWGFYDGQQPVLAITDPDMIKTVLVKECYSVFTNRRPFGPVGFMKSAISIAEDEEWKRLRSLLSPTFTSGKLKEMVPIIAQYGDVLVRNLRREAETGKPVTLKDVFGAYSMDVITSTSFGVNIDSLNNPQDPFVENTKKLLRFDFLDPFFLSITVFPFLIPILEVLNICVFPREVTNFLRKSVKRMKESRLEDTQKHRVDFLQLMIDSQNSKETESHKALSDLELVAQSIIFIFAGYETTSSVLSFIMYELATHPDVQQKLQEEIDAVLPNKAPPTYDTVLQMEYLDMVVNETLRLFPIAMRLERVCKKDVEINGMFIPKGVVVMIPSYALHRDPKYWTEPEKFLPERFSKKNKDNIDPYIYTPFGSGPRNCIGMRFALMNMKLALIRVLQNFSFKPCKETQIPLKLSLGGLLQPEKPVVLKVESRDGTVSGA

Row | Compound | IC50 [nM]
54 | Cc1cccc2nc(NC(=O)c3cccc(C(F)(F)F)c3)n([C@@H]3CCCCN(C(=O)/C=C/CN(C)C)C3)c12 | 22200

tested on: not listed separately; test: Clearance in balb/c mouse at 5 mg/kg, iv by liquid chromatography-tandem mass spectrometry; format: ADME, organism-based; details: in vivo
Procedure, shortened: (§2)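 Rodent PK in male balb/c mice and male Wistar rats; plasma drug levels by LC-MS/MS. Mouse oral dosing at 20 mg/kg, with compounds given as a 0.5% methylcellulose/0.5% Tween 80 suspension or as solutions (PEG300/D5W, or ethanol/PEG300 with Solutol or D5W), depending on compound.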

Row | Compound | clearance [mL/min/kg]
55 | Cc1cccc2nc(NC(=O)c3cccc(C(F)(F)F)c3)n([C@@H]3CCCCN(C(=O)/C=C/CN(C)C)C3)c12 | 57.2

tested on: not listed separately; test: AUC in balb/c mouse at 20 mg/kg, po by liquid chromatography-tandem mass spectrometry; format: ADME, organism-based; details: in vivo; procedure, shortened: as §2

Row | Compound | AUC [µM·h]
56 | Cc1cccc2nc(NC(=O)c3cccc(C(F)(F)F)c3)n([C@@H]3CCCCN(C(=O)/C=C/CN(C)C)C3)c12 | 4.39

tested on: not listed separately; test: Aqueous solubility of the compound at pH 6.8; format: physicochemical; details: not given

Row | Compound | solubility [µM]
57 | Cc1cccc2nc(NC(=O)c3cccc(C(F)(F)F)c3)n([C@@H]3CCCCN(C(=O)/C=C/CN(C)C)C3)c12 | 10.5 (≈ 5.54 µg/mL)

biological target: Cytochrome P450 2D6 (Homo sapiens, UniProt P10635); test: Inhibition of CYP2D6 (unknown origin); format: ADME; details: not given
Sequence (P10635 whole entry): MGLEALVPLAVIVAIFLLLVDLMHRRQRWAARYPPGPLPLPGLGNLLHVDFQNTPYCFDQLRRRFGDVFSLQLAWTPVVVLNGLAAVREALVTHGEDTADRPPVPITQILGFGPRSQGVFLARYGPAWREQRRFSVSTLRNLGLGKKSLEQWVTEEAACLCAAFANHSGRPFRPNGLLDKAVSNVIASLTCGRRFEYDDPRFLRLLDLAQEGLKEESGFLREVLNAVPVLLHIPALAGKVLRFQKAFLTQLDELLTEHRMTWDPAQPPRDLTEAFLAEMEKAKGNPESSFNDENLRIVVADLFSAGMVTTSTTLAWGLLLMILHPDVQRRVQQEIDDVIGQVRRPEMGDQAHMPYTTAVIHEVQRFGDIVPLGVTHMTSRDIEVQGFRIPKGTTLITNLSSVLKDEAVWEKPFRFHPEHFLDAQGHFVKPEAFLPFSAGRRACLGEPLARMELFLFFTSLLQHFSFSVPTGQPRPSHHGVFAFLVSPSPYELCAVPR

Row | Compound | IC50 [nM]
58 | Cc1cccc2nc(NC(=O)c3cccc(C(F)(F)F)c3)n([C@@H]3CCCCN(C(=O)/C=C/CN(C)C)C3)c12 | 16700

tested on: not listed separately; test: Oral bioavailability in balb/c mouse at 20 mg/kg by liquid chromatography-tandem mass spectrometry; format: ADME, organism-based; details: in vivo; procedure, shortened: as §2

Row | Compound | bioavailability [%]
59 | Cc1cccc2nc(NC(=O)c3cccc(C(F)(F)F)c3)n([C@@H]3CCCCN(C(=O)/C=C/CN(C)C)C3)c12 | 40
